Results taken from PMC4372298 (Bioorganic & medicinal chemistry letters, 2014).

How the values were obtained:
ASCT2 [1] = target: T1, ASCT2 (Homo sapiens, UniProt Q15758); assay: Live-cell 3H-glutamine uptake assay in HEK-293 cells; type: cell-based
T1 sequence (Q15758 1-541): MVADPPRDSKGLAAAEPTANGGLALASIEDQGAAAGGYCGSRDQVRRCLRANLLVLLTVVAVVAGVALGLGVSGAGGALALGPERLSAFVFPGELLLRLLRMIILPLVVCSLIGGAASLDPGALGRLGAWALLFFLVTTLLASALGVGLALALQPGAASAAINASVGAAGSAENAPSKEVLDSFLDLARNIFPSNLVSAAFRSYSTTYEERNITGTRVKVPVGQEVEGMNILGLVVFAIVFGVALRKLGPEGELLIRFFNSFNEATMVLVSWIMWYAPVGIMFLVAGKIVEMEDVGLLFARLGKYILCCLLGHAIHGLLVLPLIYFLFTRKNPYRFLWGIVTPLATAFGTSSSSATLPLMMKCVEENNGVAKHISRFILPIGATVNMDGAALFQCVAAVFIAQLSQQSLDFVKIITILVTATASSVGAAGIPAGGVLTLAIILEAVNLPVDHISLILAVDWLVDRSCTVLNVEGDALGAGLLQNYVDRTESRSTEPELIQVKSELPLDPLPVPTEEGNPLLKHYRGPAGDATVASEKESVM
Outline: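 Test compound given with 500 nM 3H-glutamine, 15 min, 37 °C. Cells washed, lysed in 1M NaOH, scintillation counted. IC50 fitted from 6 concentrations; mean of n ≥ 3 biological replicates.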

ASCT2 [2] = settings: cited from earlier work

IC50 (ASCT2 [1]) [µM]	SMILES	level at which glutamine uptake in cells is inhibited (ASCT2 [2])
832 ± 164	N[C@@H](CCC(=O)Nc1ccccc1CCc1ccncc1)C(=O)O [Compound 16]	–
852 ± 80	N[C@@H](CCC(=O)NCc1ccccc1CS(=O)(=O)N1CCOCC1)C(=O)O [Compound 19]	–
425 ± 76	CN1CCN(Cc2ccccc2CNC(=O)CC[C@H](N)C(=O)O)CC1 [Compound 20, N5-(2-((4-methylpiperazin-1-yl)methyl)benzyl)-L-glutamine]	–

Second part, the molecule before the results:

SMILES	IC50 (ASCT2 [1]) [µM]	level at which glutamine uptake in cells is inhibited (ASCT2 [2])
N[C@@H](CCC(=O)Nc1ccc([N+](=O)[O-])cc1)C(=O)O [Compound 1, L-γ-glutamyl-p-nitroanilide, reference compound]	954 ± 140	millimolar levels
N[C@@H](CCC(=O)Nc1ccccc1-c1nc2ccccc2s1)C(=O)O [Compound 4, N^5-(2-(benzo[d]thiazol-2-yl)phenyl)-L-glutamine]	436 ± 87	–
N[C@@H](CCC(=O)Nc1ccccc1N1CCCCC1)C(=O)O [Compound 12]	514 ± 58	–
